Results taken from ChEMBL document CHEMBL4261600 (Eur J Med Chem, 2018).

Key:
[1] = target: Peripheral plasma membrane protein CASK (Homo sapiens) (UniProt O14936); test: Binding affinity to wild-type human partial length CASK (M1 to H315 residues) expressed in mammalian expression system assessed as remaining unbound target protein level at 1000 nM by Kinomescan method relative to control
In short: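 KINOMEscan competition binding profile across a panel of 468 kinases and mutants, with the inhibitor tested at a single concentration of 1 μM. Binding is reported as percent of control, meaning signal relative to a DMSO control.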

[2] = target: Cyclin-dependent kinase-like 3 (Homo sapiens) (UniProt Q8IVW4); test: Binding affinity to wild-type human partial length CDKL3 (M1 to D327 residues) expressed in bacterial expression system assessed as remaining unbound target protein level at 1000 nM by Kinomescan method relative to control
Cyclin-dependent kinase-like 3 (Homo sapiens), sequence (Q8IVW4 whole entry, looked up, the tested form may be a part): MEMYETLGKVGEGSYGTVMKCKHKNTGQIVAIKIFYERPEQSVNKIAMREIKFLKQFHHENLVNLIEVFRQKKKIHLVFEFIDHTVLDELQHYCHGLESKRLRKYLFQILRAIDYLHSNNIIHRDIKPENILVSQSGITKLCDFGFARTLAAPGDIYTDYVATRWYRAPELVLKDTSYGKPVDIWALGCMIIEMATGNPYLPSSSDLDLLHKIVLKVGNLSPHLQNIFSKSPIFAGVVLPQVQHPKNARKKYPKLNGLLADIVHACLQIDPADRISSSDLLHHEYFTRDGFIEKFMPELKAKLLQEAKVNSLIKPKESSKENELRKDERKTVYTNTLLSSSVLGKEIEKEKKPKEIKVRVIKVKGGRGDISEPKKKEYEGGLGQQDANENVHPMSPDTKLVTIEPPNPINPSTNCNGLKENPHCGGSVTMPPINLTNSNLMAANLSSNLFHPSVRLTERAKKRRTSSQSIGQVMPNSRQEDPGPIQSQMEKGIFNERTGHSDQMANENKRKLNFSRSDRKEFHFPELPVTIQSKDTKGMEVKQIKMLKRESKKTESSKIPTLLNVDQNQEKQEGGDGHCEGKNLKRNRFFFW

Peripheral plasma membrane protein CASK (Homo sapiens), sequence (O14936 whole entry, the tested form may be a part): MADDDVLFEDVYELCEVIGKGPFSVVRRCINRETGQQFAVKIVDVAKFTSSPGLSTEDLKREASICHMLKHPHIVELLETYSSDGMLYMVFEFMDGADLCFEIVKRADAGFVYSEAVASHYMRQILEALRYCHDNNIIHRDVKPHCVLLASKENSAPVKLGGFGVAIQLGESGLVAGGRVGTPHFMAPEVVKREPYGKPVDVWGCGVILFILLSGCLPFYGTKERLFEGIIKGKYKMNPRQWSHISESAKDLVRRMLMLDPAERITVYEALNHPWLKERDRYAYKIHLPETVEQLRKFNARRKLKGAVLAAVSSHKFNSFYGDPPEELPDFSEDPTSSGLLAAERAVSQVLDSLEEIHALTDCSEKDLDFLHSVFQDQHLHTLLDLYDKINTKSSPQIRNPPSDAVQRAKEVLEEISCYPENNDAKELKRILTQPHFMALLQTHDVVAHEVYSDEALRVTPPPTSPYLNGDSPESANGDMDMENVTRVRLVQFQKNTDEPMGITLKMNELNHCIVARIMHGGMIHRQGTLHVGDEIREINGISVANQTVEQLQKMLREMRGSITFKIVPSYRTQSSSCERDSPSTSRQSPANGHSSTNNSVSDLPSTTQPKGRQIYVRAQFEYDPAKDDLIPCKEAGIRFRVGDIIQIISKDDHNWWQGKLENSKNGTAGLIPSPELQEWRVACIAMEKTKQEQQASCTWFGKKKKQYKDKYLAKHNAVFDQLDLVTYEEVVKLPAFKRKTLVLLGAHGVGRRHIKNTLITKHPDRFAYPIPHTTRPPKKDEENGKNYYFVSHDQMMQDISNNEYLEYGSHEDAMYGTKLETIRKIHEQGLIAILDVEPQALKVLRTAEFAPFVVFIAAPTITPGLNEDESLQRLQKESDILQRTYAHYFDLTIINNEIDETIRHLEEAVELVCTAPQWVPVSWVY

COCCN[C@H]1CC[C@H](Nc2cc(-c3csc(NCC4(C#N)CCOCC4)n3)c(Cl)cn2)CC1 gave an Activity [1] of 81% and an Activity [2] of 83%.
